In test [1] the test system is A2780. Kind of test: Cell cycle arrest in human A2780 cells assessed as accumulation at G2 phase at 30 uM by propidium iodide staining-based FACS analysis (reference value: 15.721 %). It counts as functional. (Flow cytometry measures light scatter and fluorescence of single cells or particles in a stream.)
A short description of test [2]: Cytotoxicity against human 518A2 cells after 96 hrs by SRB assay. It counts as functional, cell-based. The following applies: 518A2, 96 h.
In test [3] the test system is A2780. Kind of test: Induction of apoptosis in human A2780 cells assessed as necrotic cells at 30 uM after 24 hrs by annexin V/propidium iodide staining-based FACS analysis (reference value: 1.78%). It counts as functional.
Test [4] relates to A2780. Description: Cell cycle arrest in human A2780 cells assessed as accumulation at S phase at 30 uM by propidium iodide staining-based FACS analysis (reference value: 32.439 %). Format: functional.
The subject of another test is A549. Kind of test: Cytotoxicity against human A549 cells after 96 hrs by SRB assay. It counts as functional, cell-based. The conditions noted are these: A549, 96 h.
For test [5], the system named is A2780. Description: Cytotoxicity against human A2780 cells after 96 hrs by SRB assay. The following applies: A2780, 96 h. Format: functional, cell-based. (In general: The SRB assay estimates cell density from bound dye.)
The next test has as its system HT-29. Kind of test: Cytotoxicity against human HT-29 cells after 96 hrs by SRB assay. Format: functional, cell-based. The following applies: HT-29, 96 h.
Another test deals with NIH3T3. Description: Cytotoxicity against mouse NIH/3T3 cells after 96 hrs by SRB assay. It counts as ADME, cell-based. The following applies: NIH3T3, 96 h.
The test system of test [6] is A2780. Description: Cell cycle arrest in human A2780 cells assessed as accumulation at G1 phase at 30 uM by propidium iodide staining-based FACS analysis (reference value: 51.839 %). Format: functional.
Test [7] concerns A2780. Description: Induction of apoptosis in human A2780 cells assessed as secondary necrotic cells at 30 uM after 24 hrs by annexin V/propidium iodide staining-based FACS analysis (reference value: 9.71%). Format: functional.
Another test has as its system MCF7. Kind of test: Cytotoxicity against human MCF7 cells after 96 hrs by SRB assay. Format: functional, cell-based. The conditions noted are these: MCF7, 96 h.
For the next test, the system named is 8505C. Description: cells. It counts as functional, cell-based. The following applies: Homo sapiens, 96 h.
In test [8] the test system is A2780. Description: Induction of apoptosis in human A2780 cells assessed as necrotic cells at 30 uM after 24 hrs by annexin V/propidium iodide staining-based FACS analysis (reference value: 6.37%). Format: functional.
The test system of test [9] is A2780. Kind of test: Cell cycle arrest in human A2780 cells assessed as accumulation at G0/G1 phase at 30 uM by propidium iodide staining-based FACS analysis. It counts as functional.
Test [10] deals with A2780. Description: Induction of apoptosis in human A2780 cells assessed as vital cells at 30 uM after 24 hrs by annexin V/propidium iodide staining-based FACS analysis (reference value: 82.15%). It counts as functional.
The test system of test [11] is A2780. Kind of test: Cell cycle arrest in human A2780 cells assessed as reduction of G2/M phase at 30 uM by propidium iodide staining-based FACS analysis. Format: functional.
In test [12] the test system is A2780. Description: Induction of apoptosis in human A2780 cells at 30 uM after 24 hrs by annexin V/propidium iodide staining-based FACS analysis. It counts as functional.
Test [13] deals with A2780. Kind of test: Induction of apoptosis in human A2780 cells assessed as DNA ladder formation at 30 uM after 24 hrs by electrophoresis. Format: functional, cell-based. The essentials: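 A2780 cells were exposed to 30 µM compound for 24 h. Floating (dead) cells were collected and washed with PBS, and DNA fragmentation was examined by gel laddering alongside an untreated control.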

The test system of test [14] is A2780. Kind of test: Cell cycle arrest in human A2780 cells at 30 uM by propidium iodide staining-based FACS analysis. It counts as functional.

pIC50: −log10 of the molar value. Activity calls are given as the source filed them. The calls are words filed in the database; no cut-off is given here.

Turning to `CC(=O)O[C@H]1CC[C@]2(C)[C@H]3C(=O)C(O)=C4[C@@H]5CC(C)(C)CC[C@]5(C(=O)OCc5ccccc5)CC[C@@]4(C)[C@]3(C)CC[C@H]2C1(C)C`, the Activity in the test on A2780 [1] amounted to 15.469%; with A2780 [3], 1.55%; in the test with A2780 [4] it was 22.262%; in the test on A2780 [6], 62.269%; in the test on A2780 [7], 12.64%; in the test with A2780 [8], 12.83%. In addition, the Activity was below 20% in the test on A2780 [9] and 72.96% with A2780 [10]. Also, the negative-log IC50 (pIC50) in test [2] was below 4.22; in the test with A549, below 4.22; in the test on A2780 [5], 5.09; in the test on HT-29, below 4.22; in the test with NIH3T3, below 4.22; in the test on MCF7 it was below 4.22. Also, the pIC50 in the test on 8505C is 4.79.
In the case of `COC(=O)[C@]12CCC(C)(C)C[C@H]1C1=CC(=O)[C@@H]3[C@@]4(C)CC[C@H](OC(C)=O)C(C)(C)[C@@H]4CC[C@@]3(C)[C@]1(C)CC2`, the Activity in the test with A2780 [1] is 17.835%; in the test on A2780 [3], 1.4%; with A2780 [4], 25.334%; in the test with A2780 [6] it was 56.831%; in the test on A2780 [7], 12.57%; in the test with A2780 [8], 13.28%. Moreover, the Activity with A2780 [10] was determined as 72.75%. The negative logarithm of the IC50 (pIC50) in test [2] is 4.62; in the test with A549 it was 4.18; in the test with A2780 [5], 4.40; in the test on HT-29, 4.53; in the test with NIH3T3, 4.47; in the test on 8505C, 4.79.
`CC(=O)O[C@H]1CC[C@]2(C)[C@H]3CC(=O)[C@@H]4[C@@H]5CC(C)(C)CC[C@]5(C(=O)OCc5ccccc5)CC[C@@]4(C)[C@]3(C)CC[C@H]2C1(C)C`: the Activity in the test with A2780 [1] is reported as 1.057%; with A2780 [4], 40.927%; in the test on A2780 [6], 58.015%. The negative-log IC50 (pIC50) in [2] was 4.14; in the test on A549, 4.16; in the test on A2780 [5] it was 4.70; in the test on HT-29, below 4.05; in the test with NIH3T3, below 4.05; in the test on MCF7 it was below 4.05. In addition, the negative-log IC50 (pIC50) in the test with 8505C is 4.38. Besides, the result in the test on A2780 [11] was Active.
For the compound `COC(=O)[C@]12CCC(C)(C)C[C@H]1C1=CC(=O)[C@@H]3[C@@]4(C)CC[C@H](O)C(C)(C)[C@@H]4CC[C@@]3(C)[C@]1(C)CC2`, the negative-log IC50 (pIC50) in [2] was 4.81; in the test on A549, 4.82; with A2780 [5] it was 5.18; in the test on HT-29 it was 4.73; with NIH3T3, 4.61; in the test on MCF7 it was 4.67. In the test with 8505C, this compound showed a negative logarithm of the IC50 (pIC50) of 4.89. Moreover, the Activity is 3.11% in the test with A2780 [3]; above 50% in the test on A2780 [12]; 29.68% in the test with A2780 [7]; 34.13% with A2780 [8]; 33.08% in the test on A2780 [10]. Moreover, in the test with A2780 [13], the result was Active.
As for `CC(=O)O[C@H]1CC[C@]2(C)[C@H]3C[C@H](O)[C@]45OC(=O)[C@@]6(CCC(C)(C)C[C@H]64)CC[C@@]5(C)[C@]3(C)CC[C@H]2C1(C)C`, the Activity with A2780 [1] was found to be 15.86%; with A2780 [3], 1.54%; with A2780 [4], 32.261%; with A2780 [6], 51.879%; in the test with A2780 [7] it was 11.89%; in the test with A2780 [8] it was 11.84%. The Activity in the test with A2780 [10] was 74.74%. In addition, the pIC50 is below 4.05 in test [2]; below 4.05 in the test with A549; 4.20 with A2780 [5]; below 4.05 in the test with HT-29; 4.07 in the test on NIH3T3; below 4.05 in the test with MCF7. This compound had a pIC50 with 8505C below 4.05. The result in the test with A2780 [14] was inactive.
As to `COC(=O)[C@]12CCC(C)(C)C[C@H]1C1=C(O)C(=O)[C@@H]3[C@@]4(C)CC[C@H](O)C(C)(C)[C@@H]4CC[C@@]3(C)[C@]1(C)CC2`, the Activity with A2780 [1] is given as 18.968%; in the test on A2780 [3] it was 6.65%; with A2780 [4] it was 21.594%; in the test with A2780 [12], above 50%; with A2780 [6] it was 59.438%; with A2780 [7], 19.74%. Also, the Activity with A2780 [8] was found to be 48.08%; with A2780 [10] it was 25.72%. Also, the negative logarithm of the IC50 (pIC50) in test [2] was 4.67; with A549 it was 4.59; in the test with A2780 [5], 4.76; in the test on HT-29 it was 4.82; in the test on NIH3T3 it was 4.59; with MCF7 it was 4.59. The pIC50 with 8505C is 4.63.
With `CC(=O)O[C@H]1CC[C@]2(C)[C@H]3C[C@H](OC(C)=O)[C@]45OC(=O)[C@@]6(CCC(C)(C)C[C@H]64)CC[C@@]5(C)[C@]3(C)CC[C@H]2C1(C)C`, the Activity in the test on A2780 [1] is 16.597%; with A2780 [3] it was 3.78%; in the test on A2780 [4], 27.288%; in the test with A2780 [6], 56.115%; in the test with A2780 [7], 18.67%; with A2780 [8] it was 32.66%. In addition, the Activity in the test on A2780 [10] is reported as 44.89%. Further, the pIC50 in [2] was 5.17; in the test on A549, 5.18; in the test on A2780 [5], 5.25; in the test on HT-29, 4.85; in the test on NIH3T3, 5.14; in the test with MCF7, 4.73. In addition, the negative-log IC50 (pIC50) with 8505C was 5.15. The outcome in the test with A2780 [12] and in the test with A2780 [13] was Active. Further, in the test with A2780 [14], the outcome was inactive.
For the compound `COC(=O)[C@]12CCC(C)(C)C[C@H]1C1=C(O)C(=O)[C@@H]3[C@@]4(C)CC[C@H](OC(C)=O)C(C)(C)[C@@H]4CC[C@@]3(C)[C@]1(C)CC2`, the Activity in the test with A2780 [1] came out at 7.345%; in the test on A2780 [3], 2%; in the test on A2780 [4], 42.682%; in the test on A2780 [6] it was 49.973%; in the test with A2780 [7], 16.21%; with A2780 [8], 24.67%. Moreover, the Activity in the test on A2780 [10] is 57.12%. Besides, the pIC50 in [2] was 5.11; in the test on A549, 5.09; in the test on A2780 [5], 5.40; in the test with HT-29, 4.87; with NIH3T3, 4.90; with MCF7 it was 5.03. In the test with 8505C, this compound had a negative-log IC50 (pIC50) of 5.08. Besides, the result in the test with A2780 [12], with A2780 [11] and with A2780 [13] was Active.
With `COC(=O)[C@]12CCC(C)(C)C[C@H]1C1=CC[C@@H]3[C@@]4(C)CC[C@H](OC(C)=O)C(C)(C)[C@@H]4CC[C@@]3(C)[C@]1(C)CC2`, the Activity is 15.901% with A2780 [1]; 2.41% in the test on A2780 [3]; 28.805% in the test on A2780 [4]; 55.294% in the test with A2780 [6]; 9.43% in the test on A2780 [7]; 15.68% with A2780 [8]. In addition, the Activity in the test on A2780 [10] is reported as 72.47%. For the same compound, the negative-log IC50 (pIC50) in [2] is 4.47; in the test on A549 it was 4.58; in the test on A2780 [5], 5.07; in the test on HT-29 it was 4.57; in the test with NIH3T3, 4.46; in the test with MCF7, 4.78. Further, the pIC50 in the test with 8505C is 4.69. Moreover, in the test with A2780 [14], the result was inactive.
As for `CC1(C)CC[C@]2(C(=O)OCc3ccccc3)CC[C@]3(C)[C@H](C(=O)C[C@@H]4[C@@]5(C)CC[C@H](O)C(C)(C)[C@@H]5CC[C@]43C)[C@@H]2C1`, the Activity with A2780 [3] stood at 0.62%; in the test with A2780 [7] it was 11.08%; in the test with A2780 [8] it was 13.82%; in the test on A2780 [10], 74.47%.
For `CC1(C)CC[C@]2(C(=O)O)CC[C@]3(C)C(=CC[C@@H]4[C@@]5(C)CC[C@H](O)C(C)(C)[C@@H]5CC[C@]43C)[C@@H]2C1` [OLEANOLIC_ACID], the negative-log IC50 (pIC50) in test [2] was below 4.22; in the test with A549 it was 4.14; in the test on A2780 [5], 4.85; with HT-29, 4.41; in the test with NIH3T3, 4.12; with MCF7 it was below 4.22. Besides, the pIC50 with 8505C was below 4.22.

For orientation: pIC50 means −log10 of the IC50, conventionally taken in molar units.

For the origin of these results see ChEMBL document CHEMBL3108738, “The chemical and biological potential of C ring modified triterpenoids” (Eur J Med Chem, 2014).
